ChEMBL document CHEMBL1124366, “Synthesis and biological properties of N63-carboxamides of teicoplanin antibiotics. Structure-activity relationships” (J Med Chem, 1989)
≈ marks a conversion by molar mass, not a printed value.

Assays:
[1] = test system: Staphylococcus haemolyticus; experiment: 50 percent Minimum inhibitory concentration of compound against 8 strains of Staphylococcus hemolyticus; assay type: functional
Summary of the method: (§1)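 Agar dilution on Iso-Sensitest agar against clinical coagulase-negative staphylococcal isolates, including methicillin-resistant strains. Final inoculum about 10⁴ cfu/mL.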

Staphylococcus sp. [2] = experiment: 90 percent Minimum inhibitory concentration of compound against 16 different strains of staphylococcus species; assay type: functional; summary of the method: as §1
Streptococcus pyogenes [3] = experiment: In vitro minimum inhibitory concentration against Streptococcus pyogenes C 203; assay type: functional
[4] = test system: Staphylococcus haemolyticus; experiment: In vitro minimum inhibitory concentration against Staphylococcus hemolyticus 602 cell line; assay type: functional; conditions: strain 602
Streptococcus pneumoniae = experiment: In vitro minimum inhibitory concentration against Streptococcus pneumoniae UC41; assay type: functional
[5] = test system: Staphylococcus epidermidis; experiment: 50 percent Minimum inhibitory concentration of compound against 12 strains of Staphylococcus epidermidis; assay type: functional; summary of the method: as §1
Enterococcus faecalis = experiment: In vitro minimum inhibitory concentration against Streptococcus faecalis ATCC 7080; assay type: functional
[6] = test system: Staphylococcus epidermidis; experiment: 90 percent Minimum inhibitory concentration of compound against 12 strains of Staphylococcus epidermidis; assay type: functional; summary of the method: as §1
[7] = test system: Staphylococcus epidermidis; experiment: In vitro minimum inhibitory concentration against Staphylococcus epidermis ATCC 12228; assay type: functional
Streptococcus pyogenes [8] = experiment: In vivo effective dose given perorally to mice infected with Streptococcus pyogenes C 203; assay type: functional; conditions: po
Summary of the method: (§2)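 Mice (five per treatment group, five groups) infected intraperitoneally with about 10⁵ cells of Strep. pyogenes C 203, about 100× the LD50. ED50 (mg/kg) was calculated from the percentage of mice surviving at each dose on day 7.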

Staphylococcus aureus [9] = experiment: In vitro minimum inhibitory concentration against Staphylococcus aureus Tour; assay type: functional
[10] = test system: Staphylococcus epidermidis; experiment: Minimum inhibitory concentration of compound against 12 strains of Staphylococcus epidermidis; assay type: functional; summary of the method: as §1
[11] = test system: Staphylococcus haemolyticus; experiment: 90 percent Minimum inhibitory concentration of compound against 8 strains of Staphylococcus hemolyticus; assay type: functional; summary of the method: as §1
[12] = test system: Staphylococcus haemolyticus; experiment: Minimum inhibitory concentration of compound against 8 strains of Staphylococcus hemolyticus; assay type: functional; summary of the method: as §1
Streptococcus pyogenes [13] = experiment: Subcutaneously administration into mice infected with Streptococcus pyogenes C 203; assay type: functional; conditions: sc; summary of the method: as §2
Staphylococcus sp. [14] = experiment: Minimum inhibitory concentration of compound against 16 different strains of staphylococcus species; assay type: functional; summary of the method: as §1
Staphylococcus sp. [15] = experiment: 50 percent Minimum inhibitory concentration of compound against 16 different strains of staphylococcus species; assay type: functional; summary of the method: as §1
Staphylococcus aureus [16] = experiment: In vitro minimum inhibitory concentration of compound against Staphylococcus aureus Tour; assay type: organism-based

| SMILES | MIC50 [1] [µg/mL] | MIC90 (Staphylococcus sp. [2]) [µg/mL] | MIC (Streptococcus pyogenes [3]) [µg/mL] | MIC [4] [µg/mL] | MIC (Streptococcus pneumoniae) [µg/mL] | MIC50 [5] [µg/mL] | MIC (Enterococcus faecalis) [µg/mL] | MIC90 [6] [µg/mL] | MIC [7] [µg/mL] | ED50 (Streptococcus pyogenes [8]) [mg/kg] | MIC (Staphylococcus aureus [9]) [µg/mL] | MIC [10] [µg/mL] | MIC90 [11] [µg/mL] | MIC [12] [µg/mL] | ED50 (Streptococcus pyogenes [13]) [mg/kg] | MIC (Staphylococcus sp. [14]) [µg/mL] | MIC50 (Staphylococcus sp. [15]) [µg/mL] | MIC (Staphylococcus aureus [16]) [µg/mL] |
| --- | --- | --- | --- | --- | --- | --- | --- | --- | --- | --- | --- | --- | --- | --- | --- | --- | --- | --- |
| CCCCC/C=C/CCC(=O)N[C@@H]1[C@H](Oc2c3cc4cc2Oc2ccc(cc2Cl)[C@@H](O[C@@H]2O[C@@H](CO)[C@@H](O)[C@H](O)[C@@H]2NC(C)=O)[C@@H]2NC(=O)[C@H](NC(=O)[C@@H]4NC(=O)[C@H]4NC(=O)[C@@H](Cc5ccc(c(Cl)c5)O3)NC(=O)[C@H](N)c3ccc(O)c(c3)Oc3cc(O)cc4c3)c3ccc(O)c(c3)-c3c(O[C@H]4O[C@H](CO)[C@@H](O)[C@@H](O)[C@@H]4O)cc(O)cc3[C@@H](C(=O)O)NC2=O)O[C@@H](CO)[C@@H](O)[C@@H]1O | 16 (≈ 8.52 µM) | 4 (≈ 2.13 µM) | 0.06 (≈ 0.032 µM) | 4 (≈ 2.13 µM) | 0.06 (≈ 0.032 µM) | 0.5 (≈ 0.266 µM) | 0.12 (≈ 0.0639 µM) | 2 (≈ 1.07 µM) | 0.25 (≈ 0.133 µM) | 170 | 0.12 (≈ 0.0639 µM) | 0.25 (≈ 0.133 µM) | 32 (≈ 17 µM) | 2 (≈ 1.07 µM) | 0.12 | 0.25 (≈ 0.133 µM) | 1 (≈ 0.533 µM) | – |
| CC(=O)N[C@@H]1[C@H](O[C@@H]2c3ccc(c(Cl)c3)Oc3cc4cc(c3O[C@@H]3O[C@@H](CO)[C@@H](O)[C@H](O)[C@@H]3NC(=O)CCCCCCC(C)C)Oc3ccc(cc3Cl)C[C@H]3NC(=O)[C@H](N)c5ccc(O)c(c5)Oc5cc(O)cc(c5)[C@H](NC3=O)C(=O)N[C@H]4C(=O)N[C@H]3C(=O)N[C@@H]2C(=O)N[C@H](C(=O)NCCCN(C)C)c2cc(O)cc(O[C@H]4O[C@H](CO)[C@@H](O)[C@@H](O)[C@@H]4O)c2-c2cc3ccc2O)O[C@@H](CO)[C@@H](O)[C@@H]1O | 1 (≈ 0.509 µM) | 1 (≈ 0.509 µM) | 0.06 (≈ 0.0306 µM) | 0.12 (≈ 0.0611 µM) | 0.06 (≈ 0.0306 µM) | 0.25 (≈ 0.127 µM) | 0.12 (≈ 0.0611 µM) | 1 (≈ 0.509 µM) | 0.06 (≈ 0.0306 µM) | 70.7 | 0.12 (≈ 0.0611 µM) | 0.125 (≈ 0.0637 µM) | 2 (≈ 1.02 µM) | 1 (≈ 0.509 µM) | 0.05 | 0.25 (≈ 0.127 µM) | 0.5 (≈ 0.255 µM) | – |
| CC(=O)N[C@@H]1[C@H](O[C@@H]2c3ccc(c(Cl)c3)Oc3cc4cc(c3O[C@@H]3O[C@@H](CO)[C@@H](O)[C@H](O)[C@@H]3NC(=O)CCCCCCC(C)C)Oc3ccc(cc3Cl)C[C@H]3NC(=O)[C@H](N)c5ccc(O)c(c5)Oc5cc(O)cc(c5)[C@H](NC3=O)C(=O)N[C@H]4C(=O)N[C@H]3C(=O)N[C@@H]2C(=O)N[C@H](C(=O)NC2CCN(Cc4ccccc4)CC2)c2cc(O)cc(O[C@H]4O[C@H](CO)[C@@H](O)[C@@H](O)[C@@H]4O)c2-c2cc3ccc2O)O[C@@H](CO)[C@@H](O)[C@@H]1O | – | – | 0.06 (≈ 0.0292 µM) | 4 (≈ 1.95 µM) | 0.06 (≈ 0.0292 µM) | – | 0.12 (≈ 0.0585 µM) | – | 0.12 (≈ 0.0585 µM) | > 300 | – | – | – | – | 0.08 | – | – | 0.12 (≈ 0.0585 µM) |
